IDH1 R132H inh: inhibitors of IDH1 R132H reductase, primary screen, biochemical, plate reader, single point; 70,000 tested, 0.18% active; diaphorase/resazurin fluorescence, 60 min; inhibition, % at 10 µM; AID 624101, 2012; in the data active = inhibition above about 34%; inconclusive = no clear call, values can overlap the other calls; inactive = below about 11%;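 note: 0% = DMSO and 100% = no enzyme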
Target sequence (O75874 whole entry R132H): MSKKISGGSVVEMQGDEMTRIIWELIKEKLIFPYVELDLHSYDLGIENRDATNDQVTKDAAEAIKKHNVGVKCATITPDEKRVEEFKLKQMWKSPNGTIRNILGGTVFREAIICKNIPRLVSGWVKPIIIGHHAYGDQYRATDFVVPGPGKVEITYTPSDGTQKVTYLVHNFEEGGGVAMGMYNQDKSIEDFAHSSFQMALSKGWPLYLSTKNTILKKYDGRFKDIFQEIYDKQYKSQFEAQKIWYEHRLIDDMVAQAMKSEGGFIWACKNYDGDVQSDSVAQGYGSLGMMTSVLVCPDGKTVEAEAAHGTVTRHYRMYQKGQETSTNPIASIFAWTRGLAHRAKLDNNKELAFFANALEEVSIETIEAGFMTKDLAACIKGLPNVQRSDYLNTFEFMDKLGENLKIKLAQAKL
T cruzi growth-1: T. cruzi intracellular proliferation inhibitors, primary screen, cell-based, beta-gal Tulahuen parasites, NIH3T3 host, luminescence | T. cruzi beta-gal in NIH3T3, GalScreen luminescence, 90 h | inhibition, % at 8.34 µM | 77,000 tested, 5.9% active;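 active = mean inhibition above about 93%, with at least 55% of replicates each passing it, limit read from the data, passing the limit was not always enough; inconclusive = only one of those two conditions holds; inactive = neither condition holds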
GASC1 inh: inhibitors of GASC-1 (KDM4C) histone demethylase, primary screen, biochemical, single concentration HTS; 96,000 tested, 0.15% active; Lysine-specific demethylase 4C (Homo sapiens), Q9H3R0; GST-KDM4C 2-372, H3K9me3 peptide, LANCE TR-FRET; AID 720574, 2013; inhibition, % at 12.5 µM;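 active = mean replicate inhibition above about 25%, with at least 55% of replicates also reaching it, limit read from the data, passing the limit was not always enough; inconclusive = only one of those two conditions met; inactive = neither condition met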
Target sequence (Q9H3R0 2-372 limits assumed): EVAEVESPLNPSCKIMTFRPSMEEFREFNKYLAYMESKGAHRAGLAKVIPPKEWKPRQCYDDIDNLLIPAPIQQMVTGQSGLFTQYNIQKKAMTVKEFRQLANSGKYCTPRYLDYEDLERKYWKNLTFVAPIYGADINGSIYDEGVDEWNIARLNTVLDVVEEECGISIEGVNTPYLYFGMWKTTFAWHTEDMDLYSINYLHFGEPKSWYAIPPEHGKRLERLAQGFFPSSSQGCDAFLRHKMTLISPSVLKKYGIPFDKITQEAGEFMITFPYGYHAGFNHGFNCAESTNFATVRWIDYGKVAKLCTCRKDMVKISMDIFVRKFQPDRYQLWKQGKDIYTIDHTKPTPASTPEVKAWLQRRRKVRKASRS
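reagent = H3K9me3 peptide substrate, Fe(II), 2-oxoglutarate | system = GST-tagged GASC-1 (JMJD2C) catalytic fragment, aa 2-372 | amount = enzyme final amount 10 nM | read-out = Fall in 671/618 emission ratio as inhibition | medium = HEPES buffer, pH 7.5, plus ascorbate | schedule = 30 min reaction, 60 min detection, RT | measured by = LANCE TR-FRET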
Pf Dd2 growth: P. falciparum Dd2 growth inhibitors, primary screen, SYBR Green fluorescence, single dose replicates. 72 h; stronger effect = lower value. activity change, % at 10 µM. 94,000 tested, 2.3% active; in the data active = activity change below about -80%; inconclusive = no clear call, values can overlap the other calls
T cruzi growth-2: T. cruzi intracellular proliferation inhibitors, confirmation, cell-based, NIH3T3 host, beta-gal parasite, luminescence, cherry-pick | T. cruzi beta-gal in NIH3T3, GalScreen luminescence, 90 h | 5,600 tested, 72% active | inhibition, % at 8.35 µM | AID 651739, 2012 | shares compounds with T cruzi growth-1;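 active = mean replicate inhibition above about 95% and at least 55% of replicates individually reaching it, limit read from the data; inconclusive = only one of the two criteria is met; inactive = neither criterion is met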
T cruzi growth-3: inhibitors of intracellular T. cruzi replication, confirmation, NIH3T3 host cells, beta-gal parasites, cherry-pick, set 2. shares compounds with T cruzi growth-1. T. cruzi beta-gal in NIH3T3, GalScreen luminescence, 90 h. inhibition, % at 2.09 µM. 5,600 tested, 21% active. AID 651740, 2012;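 active = mean inhibition above about 95%, with at least 55% of replicates also reaching it, limit read from the data; inconclusive = meets just one of the two conditions; inactive = meets neither condition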;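 note: plate controls were neutral control median for no effect and positive control median for full effect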
3T3 cytotox: cytotoxicity in mouse NIH/3T3 fibroblasts, confirmation, cytotoxicity control for T. cruzi proliferation inhibitor project, cell-based, cherry-pick, single point; shares compounds with T cruzi growth-1; NIH/3T3 viability, CellTiter-Glo ATP luminescence, 90 h; cytotoxicity (signal decrease), % at 8.35 µM; 5,600 tested, 14% active; AID 651742, 2012;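 active = mean signal decrease across replicates above about 35% based on untreated-well scatter, with enough replicates individually passing, limit read from the data; inconclusive = no rule stated though some were filed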;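 note: 0% = median of neutral control wells and 100% = median of positive control wells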
3T3 cytotox 2: NIH/3T3 fibroblast cytotoxicity, confirmation, cytotoxicity control, cell-based, cherry-pick, single point, set 2 | NIH/3T3 viability, CellTiter-Glo ATP luminescence, 90 h | shares compounds with T cruzi growth-1 | inhibition, % at 24.9 µM | 5,600 tested, 56% active;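 active = mean loss of cell viability signal at or above a set limit, and enough replicates individually reaching it; inconclusive = meets only the mean limit or only the replicate share; inactive = meets neither condition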;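 note: 0% = median of neutral control wells and 100% = median of positive control wells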
* marks the source's active call; other numbers are inactive results; u = inconclusive; x = no result given. The list is not random: actives were taken first. Their share in the collection is about 5.8%.

SMILES | IDH1 R132H inh | T cruzi growth-1 | GASC1 inh | Pf Dd2 growth | T cruzi growth-2 | T cruzi growth-3 | 3T3 cytotox | 3T3 cytotox 2
N#CC1=C(SCC(=O)Nc2ccccc2C(=O)c2ccccc2)NC(=O)CC1c1ccccc1F (stereo not given) | -0.1 | x | x | x | x | x | x | x
C[C@@H]1CN([C@@H](C)CO)C(=O)c2cc(NC(=O)CCC(F)(F)F)ccc2O[C@@H](C)CCCCO[C@@H]1CN(C)S(=O)(=O)c1cccs1 | 0.8 | 38.8 | 0.9 | -62.7 | x | x | x | x
COc1ccc(CN(C)C[C@@H]2Oc3ccc(NS(=O)(=O)c4ccc(Cl)cc4)cc3CC(=O)N([C@H](C)CO)C[C@H]2C)cc1 | 1.0 | 100.6* | 0.7 | -9.5 | 113.1* | 84.3 | -2.2 | -7.5
Cc1ccc(S(=O)(=O)N(C)C[C@@H]2OCCCC[C@H](C)Oc3ccc(NC(=O)C4CCCCC4)cc3C(=O)N([C@@H](C)CO)C[C@@H]2C)cc1 | 1.0 | 55.5 | -0.3 | -74.0 | x | x | x | x
CNC[C@H]1OCCCC[C@H](C)Oc2ccc(NC(=O)Nc3ccc4c(c3)OCO4)cc2C(=O)N([C@H](C)CO)C[C@@H]1C | x | 41.4 | -0.8 | 19.1 | x | x | x | x
C[C@@H]1CN([C@@H](C)CO)C(=O)Cc2cc(NC(=O)C3CCCCC3)ccc2O[C@@H]1CN(C)CC1CC1 | 0.2 | 97.2* | 0.2 | -7.7 | 20.6 | 10.2 | 3.3 | 7.5
C[C@@H]1CN([C@H](C)CO)C(=O)c2c(c3ccccc3n2C)-c2ccccc2CO[C@H]1CN(C)C(=O)Cc1ccccc1 | x | x | x | -21.8 | x | x | x | x
C[C@@H]1CCCCO[C@H](CN(C)S(=O)(=O)c2cccs2)[C@H](C)CN([C@H](C)CO)C(=O)c2cc(NC(=O)Nc3ccccc3)ccc2O1 | 1.3 | 108.1* | 0.7 | x | 107.0* | 26.3 | 12.0 | 4.9
C[C@@H]1CCCCO[C@H](CN(C)S(=O)(=O)c2ccc(F)cc2)[C@H](C)CN([C@H](C)CO)C(=O)c2cc(NC(=O)C3CCCCC3)ccc2O1 | -1.6 | u | -0.1 | -78.6 | 111.9* | 60.1 | -4.7 | 10.8
CN1C(=O)c2cc(NC(=O)c3ccc(F)c(F)c3)ccc2OC[C@@H]2O[C@H](CC(=O)N[C@H]3CCN(Cc4ccccc4)C3)CC[C@H]21 | x | 111.3* | 1.1 | x | 98.7* | 57.5 | -14.5 | -11.5
COc1ccccc1NC(=O)CN(c1cc(Cl)c(Cl)cc1Cl)S(C)(=O)=O | 0.8 | x | x | x | x | x | x | x
CN(CC(=O)Nc1ccccc1[N+](=O)[O-])S(=O)(=O)c1ccccc1 | 0.8 | x | x | x | x | x | x | x
Cc1cccc(S(=O)(=O)N2CCCCN3[C@H](C2)[C@H](c2ccc(C#CC4CC4)cc2)[C@@H]3CO)c1 | x | 108.4* | -0.2 | -15.6 | 108.9* | 98.4* | 13.4 | 64.7*
COc1cccc(S(=O)(=O)Nc2ccc3c(c2)[C@@H]2C[C@H](CC(=O)NCc4ccccc4F)O[C@@H](CO)[C@@H]2O3)c1 | -0.2 | 70.8 | 7.1 | -79.5 | x | x | x | x
COc1ccc(S(=O)(=O)NCCO)cc1-c1nnc2c3ccccc3c(C)nn12 | 0.0 | x | x | x | x | x | x | x
COCC#Cc1ccc2c(c1)O[C@@H](CN(C)CC1CCCCC1)[C@@H](C)CN([C@@H](C)CO)S2(=O)=O | -1.9 | 105.3* | -0.6 | -70.3 | 101.9* | 84.8 | 11.2 | 40.2*
O=C(O)C[C@@H]1C[C@H]2c3cc(NC(=O)Nc4ccc(C(F)(F)F)cc4)ccc3O[C@H]2[C@@H](CO)O1 | 0.3 | -7.9 | -1.0 | 12.2 | x | x | x | x
Cc1noc(C)c1S(=O)(=O)Nc1ccc2c(c1)C(=O)N([C@H](C)CO)C[C@H](C)[C@H](CN(C)Cc1ccc(C(F)(F)F)cc1)OCCCC[C@H](C)O2 | x | 101.2* | 8.4 | -64.1 | 97.1* | 105.4* | 29.4 | 104.7*
C[C@H](NC(=O)C[C@H]1C[C@@H]2c3cc(NC(=O)Nc4ccc(C(F)(F)F)cc4)ccc3O[C@@H]2[C@H](CO)O1)c1ccccc1 | 0.0 | u | -1.4 | -25.5 | 101.9* | 11.5 | 47.7* | 70.7*
CC(=O)N1CCCCN2[C@H](CO)[C@H](c3ccc(C#Cc4ccccc4F)cc3)[C@H]2C1 | x | 30.8 | -1.5 | -24.7 | x | x | x | x
O=c1c2c3c(sc2nc(SCc2nc(-c4cccs4)no2)n1-c1ccccc1)CCCC3 | -0.6 | x | x | x | x | x | x | x
c1ccc(N=C2SC(=NC3CCCCC3)C3=C2CCCC3)cc1 | 5.3 | x | x | x | x | x | x | x
CCCNC(=O)[C@@H]1[C@@H](CO)[C@@H]2Cn3c(ccc(C4=CCCC4)c3=O)[C@H]1N2 | x | 99.6* | 4.3 | 3.3 | -3.6 | -18.8 | -1.5 | -6.8
C[C@@H]1CCCCO[C@H](CN(C)C(=O)Nc2ccc(C(F)(F)F)cc2)[C@H](C)CN([C@@H](C)CO)C(=O)c2cc(NC(=O)Nc3ccc4c(c3)OCO4)ccc2O1 | -1.6 | 117.3* | -2.8 | -66.6 | 107.3* | 108.6* | -7.0 | 5.7
CN(C)C(=O)c1ccc(-c2ccc3c(c2)[C@@H]2[C@@H](CCN2C(=O)C2CCOCC2)[C@@H](CO)N3C)cc1 | x | 101.6* | 2.3 | 0.9 | 106.9* | 55.2 | -6.8 | 11.3
CCN(C(=O)C(C)Oc1ccccc1)c1ccccc1C (stereo not given) | -0.3 | x | x | x | x | x | x | x
Cc1cccc(S(=O)(=O)N2CCCCN3[C@H](CO)[C@H](c4ccc(-c5ccccc5)cc4)[C@@H]3C2)c1 | x | 115.8* | x | 10.5 | 98.1* | 79.7 | -10.3 | 50.7*
COCC#Cc1cnc2c(c1)C(=O)N([C@@H](C)CO)C[C@@H](C)[C@H](CN(C)C(=O)C1CC1)O2 | x | 111.9* | -1.1 | 34.0 | 39.4 | 1.8 | 23.9 | u
COc1ccc(NC(=O)N(C)C[C@@H]2OCCCC[C@H](C)Oc3ccc(NC(=O)c4ccccc4)cc3C(=O)N([C@H](C)CO)C[C@@H]2C)cc1 | 0.6 | 42.5 | 3.1 | u | x | x | x | x
